# From ChEMBL document CHEMBL1155871, “Synthesis and evaluation of pyrazolo[3,4-b]pyridines and its structural analogues as TNF-alpha and IL-6 inhibitors” (Bioorg Med Chem, 2008)
# What was measured:
# THP-1 [1] = assay: Antiinflammatory activity in human THP1 cells assessed as inhibition of LPS-induced TNFalpha at 10 uM by ELISA; assay type: functional
# Method in brief: (§1)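 THP-1 cells grown in RPMI 1640 with 10% FBS, penicillin and streptomycin, then differentiated with PMA. After plating, cells took test compound or vehicle (0.5% DMSO) for 30 min at 37 °C. LPS (E. coli 0127:B8) was then added and plates were kept 24 h at 37 °C, 5% CO2. Supernatant TNF-α and IL-6 measured by ELISA. Percent inhibition was taken against control, and IC50 by nonlinear regression.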
# THP-1 [2] = assay: Antiinflammatory activity in human THP1 cells assessed as inhibition of IL6 at 10 uM by ELISA; assay type: functional; method in brief: as §1
# THP-1 [3] = assay: Cytotoxicity against human THP1 cells at 10 uM; assay type: functional
# Method in brief: (§2)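 PMA-differentiated THP-1 cells in RPMI 1640 with 10% FBS were pretreated 30 min at 37 °C with compound or vehicle (0.5% DMSO). They were then stimulated with LPS for 24 h at 37 °C, 5% CO2. Viability was scored with CCK-8 in the same wells as the cytokine assay.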
# PBMC = assay: Antiinflammatory activity in […] PBMC assessed as inhibition of LPS-induced TNFalpha by ELISA; assay type: functional, cell-based; details: Homo sapiens
# Phosphodiesterase 4 = Phosphodiesterase 4 (Homo sapiens, UniProt P27815+Q08499+Q07343+Q08493); assay: Inhibition of PDE4 in human U937 cells by cAMP SPA enzyme assay; assay type: cell-based; details: u-937
# THP-1 [4] = assay: Antiinflammatory activity in human THP1 cells assessed as inhibition of LPS-induced TNFalpha at 30 uM by ELISA; assay type: functional; method in brief: as §1
# Trypanosoma cruzi = assay: Antichagasic activity against Trypanosoma cruzi; assay type: functional, organism-based
# [5] = target: Cyclin-dependent kinase 1/cyclin B1 (Homo sapiens, UniProt P06493); assay: Inhibition of CDK1/cyclinB; assay type: protein-complex assay
# Sequence of Cyclin-dependent kinase 1/cyclin B1 (P06493 whole entry): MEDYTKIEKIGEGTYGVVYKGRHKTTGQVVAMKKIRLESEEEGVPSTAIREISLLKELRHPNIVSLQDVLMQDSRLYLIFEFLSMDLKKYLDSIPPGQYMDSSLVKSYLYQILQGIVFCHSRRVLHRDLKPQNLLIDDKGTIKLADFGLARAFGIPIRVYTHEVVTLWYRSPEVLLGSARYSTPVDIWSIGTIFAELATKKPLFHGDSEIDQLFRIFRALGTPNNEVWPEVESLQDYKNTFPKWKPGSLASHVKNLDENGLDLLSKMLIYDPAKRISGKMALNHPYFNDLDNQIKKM
# Sequence of Cyclin-dependent kinase 1/cyclin B1 (P14635 whole entry, further chain): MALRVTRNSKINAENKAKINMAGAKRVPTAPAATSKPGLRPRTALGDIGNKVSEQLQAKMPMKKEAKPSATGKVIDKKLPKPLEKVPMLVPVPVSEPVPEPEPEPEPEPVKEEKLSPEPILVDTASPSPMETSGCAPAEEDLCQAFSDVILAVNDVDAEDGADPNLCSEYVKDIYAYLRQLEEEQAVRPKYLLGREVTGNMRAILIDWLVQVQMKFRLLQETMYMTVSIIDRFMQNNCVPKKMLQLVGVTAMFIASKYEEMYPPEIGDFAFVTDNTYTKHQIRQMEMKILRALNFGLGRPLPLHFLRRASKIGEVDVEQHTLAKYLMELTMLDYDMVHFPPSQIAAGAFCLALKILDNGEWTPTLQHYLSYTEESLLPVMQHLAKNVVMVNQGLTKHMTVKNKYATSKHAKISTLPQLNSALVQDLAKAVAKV
# Candida albicans = assay: Antimicrobial activity against Candida albicans; assay type: functional, organism-based
# Escherichia coli = assay: Antimicrobial activity against Escherichia coli; assay type: functional, organism-based
# [6] = target: Mitogen-activated protein kinase 14 (Homo sapiens, UniProt Q16539); assay: Inhibition of p38alpha MAPK
# Sequence of Mitogen-activated protein kinase 14 (Q16539 whole entry): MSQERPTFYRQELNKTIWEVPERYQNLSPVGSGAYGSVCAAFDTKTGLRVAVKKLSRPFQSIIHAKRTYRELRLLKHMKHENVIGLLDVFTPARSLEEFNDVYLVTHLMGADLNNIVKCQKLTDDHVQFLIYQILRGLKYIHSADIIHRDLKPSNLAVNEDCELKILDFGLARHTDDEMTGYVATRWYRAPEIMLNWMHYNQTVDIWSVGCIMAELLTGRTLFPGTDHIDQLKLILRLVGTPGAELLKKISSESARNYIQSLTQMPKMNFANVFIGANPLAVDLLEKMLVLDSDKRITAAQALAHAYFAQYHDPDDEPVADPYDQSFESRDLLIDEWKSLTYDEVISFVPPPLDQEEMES
# Mus musculus = assay: Inhibition of LPS-induced TNFalpha release in mouse at 20 mg/kg, po; assay type: functional
# THP-1 [7] = assay: Cytotoxicity against human THP1 cells; assay type: functional, cell-based; method in brief: as §2
# THP-1 [8] = assay: Antiinflammatory activity in human THP1 cells assessed as inhibition of LPS-induced IL6 by ELISA; assay type: functional, cell-based; method in brief: as §1
# THP-1 [9] = assay: Antiinflammatory activity in human THP1 cells assessed as inhibition of LPS-induced TNFalpha by ELISA; assay type: functional, cell-based; method in brief: as §1
# THP-1 [10] = assay: Antiinflammatory activity in human THP1 cells assessed as inhibition of LPS-induced IL6 at 1 uM by ELISA; assay type: functional; method in brief: as §1
# THP-1 [11] = assay: Antiinflammatory activity in human THP1 cells assessed as inhibition of LPS-induced TNFalpha at 1 uM by ELISA; assay type: functional; method in brief: as §1
# THP-1 [12] = assay: Cytotoxicity against human THP1 cells at 1 uM; assay type: functional; method in brief: as §2
SMILES,inhibition at 10 µM (THP-1 [1]) [%],inhibition at 10 µM (THP-1 [2]) [%],inhibition at 10 µM (THP-1 [3]) [%],also measured
O=c1[nH]c(=O)c2cc(CCCO)cnc2[nH]1,0,37,12,–
OCCCc1cnc2ncnn2c1,4,43,0,–
Cc1ccc(-c2cc3ncc(C(=O)c4cc(C)ccc4O)cn3n2)cc1,0,9,5,–
CCn1ncc2cc(CCCO)cnc21,0,45,8,–
COc1ccc(-c2nn(-c3ccccc3)c3ncc(C(=O)c4cc(C)ccc4O)cc23)cc1,0,49,27,–
Cc1ccc(O)c(C(=O)c2cnc3[nH]c(=O)[nH]c(=O)c3c2)c1,6,39,0,–
CCn1ncc2c(-c3cncc(Br)c3)c(C#N)c(C)nc21,–,–,–,IC50 (PBMC): 27 nM; IC50 (Phosphodiesterase 4): > 1000 nM
COC[C@H](O)[C@@H](OC)[C@@H](OC)C1=CC2C(C)=NN(C)C2N=C1 (some centres not stated),20,35,5,inhibition at 30 µM (THP-1 [4]): 30%
CCO[C@@H](C1=CC2C(C)=NN(c3ccccc3)C2N=C1)[C@H](O)[C@@H](O)COC (some centres not stated),2,43,8,–
COc1ccc(-c2nn(-c3ccccc3)c3ncc(CCCO)cc23)cc1,12,36,10,–
CCO[C@@H](C1=CC2C(c3ccc(O)cc3)=NN(c3ccccc3)C2N=C1)[C@H](O)[C@@H](O)CO (some centres not stated),0,40,5,–
Cc1nn(-c2ccccc2)c2ncc(CCCO)cc12,8,19,16,–
Cc1cc(C)c(O)c(C(=O)c2cnc3c(c2)c(C)nn3-c2ccccc2)c1,0,44,14,–
Cc1ccc(O)c(C(=O)c2cnc3c(c2)c(C)nn3C)c1,0,60,41,–
OCCCc1cnc2nc3ccccc3n2c1,0,18,9,–
Cc1ccc(O)c(C(=O)c2cnc3onc(-c4ccccc4)c3c2)c1,0,63,25,–
Cc1ccc(O)c(C(=O)c2cnc3c(c2)c(C)nn3-c2ccccc2)c1,0,54,39,–
Cc1nn(-c2ccccc2)c2nc(-c3ccccc3)cc(C(=O)N/N=C/c3ccc(O)cc3)c12,–,–,–,IC50 (Trypanosoma cruzi): 1.9 µg/mL

SMILES,inhibition at 10 µM (THP-1 [1]) [%],inhibition at 10 µM (THP-1 [2]) [%],inhibition at 10 µM (THP-1 [3]) [%],also measured
CCO[C@@H](C1=CC2C(C)=NN(c3ccccc3)C2N=C1)[C@H](OC)[C@@H](O)COC (some centres not stated),19,44,4,inhibition at 30 µM (THP-1 [4]): 30%
CCn1ncc2c(-c3cncc(C)c3)c(/C=C/C(=O)O)cnc21,–,–,–,IC50 (PBMC): 15.7 nM; IC50 (Phosphodiesterase 4): > 1000 nM
CC(=O)OCCCc1cnc2ccnn2c1,13,66,0,–
Cc1nn(C)c2ncc(CCCO)cc12,6,27,7,–
Cc1ccc(-c2cc3ncc(CCCO)cn3n2)cc1,0,0,9,–
CC(=O)OCCCc1cnc2ncnn2c1,7,45,0,–
CCn1ncc2cc(CCCOC(C)=O)cnc21,0,16,13,–
CCNCc1cncc(-c2cnc3c(c2)C(c2nc4cc(F)ccc4[nH]2)N=N3)c1 (configuration not stated),–,–,–,IC50 [5]: 0.7 nM
CCO[C@@H](C1=CC2C(C)=NN(c3ccccc3)C2N=C1)[C@H](O)[C@@H](O)CO (some centres not stated),3,44,9,–
COc1cc(-c2cc(-c3ccc(Cl)c(Cl)c3)nc3[nH]nc(C)c23)cc(OC)c1OC,–,–,–,IC50 (Candida albicans): 18000 nM; IC50 (Escherichia coli): 22000 nM
COc1ccc(C(=O)NN2CCOCC2)cc1-c1n[nH]c2nc(Nc3ccc(F)cc3F)ccc12,–,–,–,IC50 [6]: 0.7 nM; inhibition in vivo at 20 mg/kg (Mus musculus): 97%
Cc1nn(C)c2ncc(C(=O)c3cc(F)ccc3O)cc12,0,34,19,–
Cc1ccc(O)c(C(=O)c2cnc3onc(C)c3c2)c1,5,58,16,IC50 (THP-1 [7]): > 100000 nM; IC50 (THP-1 [8]): 160 nM; IC50 (THP-1 [9]): > 100000 nM
COC[C@H](O)[C@@H](OC)[C@@H](OC)c1cnc2cc(-c3ccc(C)cc3)nn2c1,18,34,3,inhibition at 30 µM (THP-1 [4]): 30%
Cc1ccc(O)c(C(=O)c2cnc3nc4ccccc4n3c2)c1,5,32,37,–
CCO[C@@H](C1=CC2C(c3ccc(OC)cc3)=NN(c3ccccc3)C2N=C1)[C@H](OC)[C@@H](O)COC (some centres not stated),15,35,6,inhibition at 30 µM (THP-1 [4]): 30%
C[C@@H]1C[C@H]2[C@@H]3CCC4=CC(=O)C=C[C@]4(C)[C@@]3(F)[C@@H](O)C[C@]2(C)[C@@]1(O)C(=O)CO [DEXAMETHASONE],–,–,–,IC50 (THP-1 [7]): > 100000 nM; inhibition at 1 µM (THP-1 [10]): 94%; inhibition at 1 µM (THP-1 [11]): 72%; IC50 (THP-1 [8]): 7 nM; inhibition at 1 µM (THP-1 [12]): 0%; IC50 (THP-1 [9]): 50 nM
